# Reference: ChEMBL document CHEMBL3792373, “Anti-methicillin resistant Staphylococcus aureus activity, synergism with oxacillin and molecular docking studies of metronidazole-triazole hybrids” (Eur J Med Chem, 2016)
# Columns and labels:
# Staphylococcus aureus [1] = experiment: Antimicrobial activity against methicillin-resistant Staphylococcus aureus isolate 22a after 24 hrs by agar plate dilution method; type: functional
# Procedure, shortened: (§1)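 Clinical MRSA isolates from axilla/nasal swabs, identified by mannitol salt agar, Gram stain and coagulase test. Agar plate dilution with compound series 0.03–128 µg/mL. Inoculum suspended in water to McFarland 0.5. Incubation 24 h at 37 °C. MIC read as the lowest level without white growth spots. Dilution series quality-controlled with S. aureus NCTC 6571.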
# Staphylococcus aureus [2] = experiment: Antimicrobial activity against methicillin-resistant Staphylococcus aureus isolate 4a after 24 hrs by agar plate dilution method; type: functional; procedure, shortened: as §1
# Staphylococcus aureus [3] = experiment: Bactericidal activity against methicillin-resistant Staphylococcus aureus isolate 1a assessed as reduction in colony counts at 32 ug/ml after 4 hrs by pour plate method in presence of oxacillin (1:1) (reference value: 6.14 +/- 0.456 log10CFU/ml); type: functional
# Staphylococcus aureus [4] = experiment: Bactericidal activity against methicillin-resistant Staphylococcus aureus isolate 1a assessed as reduction in colony counts at 32 ug/ml after 16 hrs by pour plate method (reference value: 12.50 +/- 0.291 log10CFU/ml); type: functional
# Staphylococcus aureus [5] = experiment: Antimicrobial activity against methicillin-resistant Staphylococcus aureus isolate 7a after 24 hrs by agar plate dilution method in presence of oxacillin (1:1); type: functional
# Procedure, shortened: (§2)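 Clinical MRSA isolates, from axilla/nasal swabs and identified by mannitol salt agar, Gram stain and coagulase test. […] Inoculum adjusted to McFarland 0.5 in water. Plates incubated 24 h at 37 °C and scored for growth spots. Dilution series quality-controlled with S. aureus NCTC 6571. Combination lines used a 1:1 mixture with oxacillin.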
# Staphylococcus aureus [6] = experiment: Antimicrobial activity against methicillin-resistant Staphylococcus aureus isolate 11a after 24 hrs by agar plate dilution method in presence of oxacillin (1:1); type: functional
# Procedure, shortened: (§3)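 Test compound and oxacillin mixed 1:1, each at 32 µg/mL in the mixture, then serially diluted into agar plates. Clinical MRSA isolates at McFarland 0.5 in water were spotted onto the plates and incubated 24 h at 37 °C. Growth was read as white spots. NCTC 6571 S. aureus served as the dilution-series control.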
# Staphylococcus aureus [7] = experiment: Antimicrobial activity against methicillin-resistant Staphylococcus aureus isolate 8a after 24 hrs by agar plate dilution method in presence of oxacillin (1:1); type: functional; procedure, shortened: as §2
# Staphylococcus aureus [8] = experiment: Antimicrobial activity against methicillin-resistant Staphylococcus aureus isolate 17a after 24 hrs by agar plate dilution method; type: functional; procedure, shortened: as §1
# Staphylococcus aureus [9] = experiment: Antimicrobial activity against methicillin-resistant Staphylococcus aureus isolate 11a after 24 hrs by agar plate dilution method; type: functional; procedure, shortened: as §1
# Staphylococcus aureus [10] = experiment: Antimicrobial activity against methicillin-resistant Staphylococcus aureus isolate 25a after 24 hrs by agar plate dilution method in presence of oxacillin (1:1); type: functional; procedure, shortened: as §3
# [11] = Cytotoxicity against human THP1 cells upto 50 uM treated 3 times per week for 14 days by MTT assay; type: cell-based; details: thp-1, 336 h
# Staphylococcus aureus [12] = experiment: Bactericidal activity against methicillin-resistant Staphylococcus aureus isolate 1a assessed as reduction in colony counts at 32 ug/ml after 8 hrs by pour plate method in presence of oxacillin (1:1) (reference value: 8.30 +/- 0.442 log10CFU/ml); type: functional
# Staphylococcus aureus [13] = experiment: Antimicrobial activity against methicillin-resistant Staphylococcus aureus isolate 5a after 24 hrs by agar plate dilution method in presence of oxacillin (1:1); type: functional; procedure, shortened: as §2
# Staphylococcus aureus [14] = experiment: Antimicrobial activity against methicillin-resistant Staphylococcus aureus isolate 30a after 24 hrs by agar plate dilution method in presence of oxacillin (1:1); type: functional; procedure, shortened: as §3
# Staphylococcus aureus [15] = experiment: Antimicrobial activity against methicillin-resistant Staphylococcus aureus isolate 13a after 24 hrs by agar plate dilution method; type: functional; procedure, shortened: as §1
# Staphylococcus aureus [16] = experiment: Bactericidal activity against methicillin-resistant Staphylococcus aureus isolate 1a assessed as reduction in colony counts at 32 ug/ml after 16 hrs by pour plate method in presence of oxacillin (1:1) (reference value: 12.50 +/- 0.291 log10CFU/ml); type: functional
# Staphylococcus aureus [17] = experiment: Antimicrobial activity against methicillin-resistant Staphylococcus aureus isolate 3a after 24 hrs by agar plate dilution method in presence of oxacillin (1:1); type: functional; procedure, shortened: as §3
# Staphylococcus aureus [18] = experiment: Antimicrobial activity against methicillin-resistant Staphylococcus aureus isolate 19a after 24 hrs by agar plate dilution method in presence of oxacillin (1:1); type: functional; procedure, shortened: as §3
# Staphylococcus aureus [19] = experiment: Antimicrobial activity against methicillin-resistant Staphylococcus aureus isolate 3a after 24 hrs by agar plate dilution method; type: functional; procedure, shortened: as §1
# Staphylococcus aureus [20] = experiment: Antimicrobial activity against methicillin-resistant Staphylococcus aureus isolate 28a after 24 hrs by agar plate dilution method in presence of oxacillin (1:1); type: functional; procedure, shortened: as §3
# Staphylococcus aureus [21] = experiment: Antimicrobial activity against methicillin-resistant Staphylococcus aureus isolate 12a after 24 hrs by agar plate dilution method in presence of oxacillin (1:1); type: functional; procedure, shortened: as §3
# Staphylococcus aureus [22] = experiment: Antimicrobial activity against methicillin-resistant Staphylococcus aureus isolate 1a after 24 hrs by agar plate dilution method; type: functional; procedure, shortened: as §1
# Staphylococcus aureus [23] = experiment: Antimicrobial activity against methicillin-resistant Staphylococcus aureus isolate 23a after 24 hrs by agar plate dilution method in presence of oxacillin (1:1); type: functional; procedure, shortened: as §3
# Staphylococcus aureus [24] = experiment: Bactericidal activity against methicillin-resistant Staphylococcus aureus isolate 1a assessed as reduction in colony counts at 32 ug/ml after 20 hrs by pour plate method (reference value: 12.73 +/- 0.223 log10CFU/ml); type: functional
# Staphylococcus aureus [25] = experiment: Antimicrobial activity against methicillin-resistant Staphylococcus aureus isolate 12a after 24 hrs by agar plate dilution method; type: functional; procedure, shortened: as §1
# Staphylococcus aureus [26] = experiment: Antimicrobial activity against methicillin-resistant Staphylococcus aureus isolate 7a after 24 hrs by agar plate dilution method; type: functional; procedure, shortened: as §2
# Staphylococcus aureus [27] = experiment: Antimicrobial activity against methicillin-resistant Staphylococcus aureus isolate 16a after 24 hrs by agar plate dilution method in presence of oxacillin (1:1); type: functional; procedure, shortened: as §3
# Staphylococcus aureus [28] = experiment: Bactericidal activity against methicillin-resistant Staphylococcus aureus isolate 1a assessed as reduction in colony counts at 32 ug/ml after 4 hrs by pour plate method (reference value: 6.14 +/- 0.456 log10CFU/ml); type: functional
# Staphylococcus aureus [29] = experiment: Antimicrobial activity against methicillin-resistant Staphylococcus aureus isolate 13a after 24 hrs by agar plate dilution method in presence of oxacillin (1:1); type: functional; procedure, shortened: as §3
# Staphylococcus aureus [30] = experiment: Antimicrobial activity against methicillin-resistant Staphylococcus aureus isolate 20a after 24 hrs by agar plate dilution method; type: functional; procedure, shortened: as §1
# Staphylococcus aureus [31] = experiment: Antimicrobial activity against methicillin-resistant Staphylococcus aureus isolate 25a after 24 hrs by agar plate dilution method; type: functional; procedure, shortened: as §1
# Staphylococcus aureus [32] = experiment: Antimicrobial activity against methicillin-resistant Staphylococcus aureus isolate 24a after 24 hrs by agar plate dilution method; type: functional; procedure, shortened: as §1
# Staphylococcus aureus [33] = experiment: Bactericidal activity against methicillin-resistant Staphylococcus aureus isolate 1a assessed as reduction in colony counts at 32 ug/ml after 12 hrs by pour plate method (reference value: 10.12 +/- 0.428 log10CFU/ml); type: functional
# Staphylococcus aureus [34] = experiment: Antimicrobial activity against methicillin-resistant Staphylococcus aureus isolate 26a after 24 hrs by agar plate dilution method in presence of oxacillin (1:1); type: functional; procedure, shortened: as §3
# Staphylococcus aureus [35] = experiment: Antimicrobial activity against methicillin-resistant Staphylococcus aureus isolate 9a after 24 hrs by agar plate dilution method in presence of oxacillin (1:1); type: functional; procedure, shortened: as §2
# Staphylococcus aureus [36] = experiment: Antimicrobial activity against methicillin-resistant Staphylococcus aureus isolate 10a after 24 hrs by agar plate dilution method; type: functional; procedure, shortened: as §1
# Staphylococcus aureus [37] = experiment: Antimicrobial activity against methicillin-resistant Staphylococcus aureus isolate 1a after 24 hrs by agar plate dilution method in presence of oxacillin (1:1); type: functional; procedure, shortened: as §3
# Staphylococcus aureus [38] = experiment: Antimicrobial activity against methicillin-resistant Staphylococcus aureus isolate 6a after 24 hrs by agar plate dilution method; type: functional; procedure, shortened: as §2
compound,measurement,setting,value
Cc1ncc([N+](=O)[O-])n1CCn1cc(COc2c(Cl)cccc2Cl)nn1,MIC,Staphylococcus aureus [1],> 128 µg/mL
same,MIC,Staphylococcus aureus [2],4 µg/mL
same,Activity,Staphylococcus aureus [3],5.5 log10CFU/ml
same,Activity,Staphylococcus aureus [4],5.53 log10CFU/ml
same,MIC,Staphylococcus aureus [5],1 µg/mL
same,MIC,Staphylococcus aureus [6],1 µg/mL
same,MIC,Staphylococcus aureus [7],1 µg/mL
same,MIC,Staphylococcus aureus [8],32 µg/mL
same,MIC,Staphylococcus aureus [9],16 µg/mL
same,MIC,Staphylococcus aureus [10],4 µg/mL
same,Activity,[11],Non-toxic
same,Activity,Staphylococcus aureus [12],5.85 log10CFU/ml
same,MIC,Staphylococcus aureus [13],1 µg/mL
same,MIC,Staphylococcus aureus [14],8 µg/mL
same,MIC,Staphylococcus aureus [15],64 µg/mL
same,Activity,Staphylococcus aureus [16],4.52 log10CFU/ml
same,MIC,Staphylococcus aureus [17],1 µg/mL
same,MIC,Staphylococcus aureus [18],2 µg/mL
same,MIC,Staphylococcus aureus [19],4 µg/mL
same,MIC,Staphylococcus aureus [20],1 µg/mL
same,MIC,Staphylococcus aureus [21],2 µg/mL
same,MIC,Staphylococcus aureus [22],4 µg/mL
same,MIC,Staphylococcus aureus [23],4 µg/mL
same,Activity,Staphylococcus aureus [24],5.57 log10CFU/ml
same,MIC,Staphylococcus aureus [25],32 µg/mL
same,MIC,Staphylococcus aureus [26],4 µg/mL
same,MIC,Staphylococcus aureus [27],2 µg/mL
same,Activity,Staphylococcus aureus [28],5.65 log10CFU/ml
same,MIC,Staphylococcus aureus [29],4 µg/mL
same,MIC,Staphylococcus aureus [30],> 128 µg/mL
same,MIC,Staphylococcus aureus [31],64 µg/mL
same,MIC,Staphylococcus aureus [32],> 128 µg/mL
same,Activity,Staphylococcus aureus [33],5.96 log10CFU/ml
same,MIC,Staphylococcus aureus [34],4 µg/mL
same,MIC,Staphylococcus aureus [35],2 µg/mL
same,MIC,Staphylococcus aureus [36],> 128 µg/mL
same,MIC,Staphylococcus aureus [37],1 µg/mL
same,MIC,Staphylococcus aureus [38],4 µg/mL
